Here are results for four molecules from ChEMBL document CHEMBL4706726, “Glucosamine and Its Analogues as Modulators of Amyloid-β Toxicity” (ACS Med Chem Lett, 2021).

The inhibition is the share of the control response that was lost under treatment.

Each structure is given as a SMILES string. Calls of active or inactive are those of the source. The rule behind the calls is not given here.

The target in series [1] is Amyloid-beta precursor protein (Homo sapiens) (UniProt P05067). Kind of series: Modulation of amyloid beta (1 to 42) supramolecular organization in human SH-SY5Y cells assessed as reduction in insulin resistance by measuring increase in AKT1 phosphorylation phosphorylation at Ser473 residue at 1 mM incubated for 1 hr by immunoblot analysis. Type of series: cell-based. To be noted: filed as modulator. The essentials:
(§1)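 SH-SY5Y cells in medium with 10% FBS, no added insulin, cultured 1 h with Aβ42 (25 μM) with or without monosaccharide (1 mM); protein expression read by immunoblot.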

Series [2] has the same target. Kind of series: Modulation of amyloid beta (1 to 42) supramolecular organization in human SH-SY5Y cells assessed as reduction in AChE activity at 1 mM incubated for 1 day. In kind it is cell-based. The settings on record: filed as modulator. An outline of the steps: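 SH-SY5Y neuroblastoma cells exposed to Aβ42 with monosaccharide (1 mM); cellular AChE activity read after 1 day of incubation.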

Series [3] has the same target. Kind of series: Modulation of amyloid beta (1 to 42) supramolecular organization in human SH-SY5Y cells assessed as inhibition of Abeta42-induced disruption of cell membrane by measuring reduction in Ca2+ influx at 1 mM incubated for 24 hrs by Fluo-3AM dye based scanning confocal fluorescence microscopy relative to control. To be noted: filed as modulator. An outline of the steps: (§2)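 SH-SY5Y cells cultured 24 h with Aβ42 (25 μM) plus each monosaccharide (1 mM). Intracellular free Ca2+ imaged by fluorescence using Fluo3-AM […] as Ca2+ probes. Controls were cells cultured without Aβ42 and monosaccharide.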

Series [4] shares this target. As to the kind of experiment: Modulation of amyloid beta (1 to 42) supramolecular organization in human SH-SY5Y cells assessed as inhibition of Abeta42-induced disruption of cell membrane by measuring reduction in Ca2+ influx at 1 mM incubated for 24 hrs by […] dye based scanning confocal fluorescence microscopy relative to control. To be noted: filed as modulator. An outline of the steps: as §2

Series [5] concerns SH-SY5Y. Kind of series: Neuroprotective activity against Abeta-42-induced cytotoxicity in human SH-SY5Y cells assessed as increase in cell viability at 1 mM measured upto 5 days by alamar blue assay. In kind it is functional, cell-based. The settings on record: time day <=5. An outline of the steps: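 SH-SY5Y cells incubated with Aβ42 plus each monosaccharide (1 mM) for 5 h, 24 h and 5 days. Cell viability measured at each time.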
For orientation: Resazurin is reduced to fluorescent resorufin, in cell work by metabolically active cells.

The target in series [6] is Amyloid-beta precursor protein (Homo sapiens) (UniProt P05067). Kind of series: Modulation of human amyloid beta (1 to 42) supramolecular organization at 0.4 mM by dynamic light scattering based analysis. To be noted: filed as modulator.
The target is the same in series [7]. Kind of series: Modulation of amyloid beta (1 to 42) supramolecular organization in human SH-SY5Y cells assessed as reduction in inflammation by measuring decrease in Abeta-42-induced ANXA1 expression at 1 mM incubated for 1 hr by immunoblot analysis. To be noted: filed as modulator. Type of series: cell-based. An outline of the steps: as §1
For series [8] the target is unchanged. As to the kind of experiment: Modulation of human amyloid beta (1 to 42) supramolecular organization assessed as reduction in antiparallel beta-sheets characteristic of cytotoxic Abeta42 aggregates at 1 mM measured for 5 days by CD spectrometry. The settings on record: filed as modulator, time 5.0 day. The essentials: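 Aβ42 secondary structure followed by circular dichroism over 1 and 5 days, with 1 mM of each monosaccharide present. Loss of antiparallel β-sheet was scored against 25 μM Aβ42 control. Error bars SD.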

The target is the same in series [9]. As to the kind of experiment: Modulation of human amyloid beta (1 to 42) supramolecular organization assessed as reduction in amount of cytotoxic Abeta42 oligomers at 1 mM measured for 1 to 5 days by Western blot analysis. To be noted: filed as modulator, time 1-5 day. An outline of the steps: (§3)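 Aβ42 (25 μM) incubated with monosaccharide (1 mM) for 1 or 5 days; assemblies detected by Western blot with antibody 6E10 and quantified by relative densitometry against Aβ42 alone; error bars SD.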
(In general: A western blot detects proteins with antibodies after separation by electrophoresis.)

The target is the same in series [10]. Kind of series: Modulation of amyloid beta (1 to 42) supramolecular organization in human SH-SY5Y cells assessed as reduction in insulin resistance by measuring reduction in Abeta-42-induced IRS1 phosphorylation at Ser612 residue at 1 mM incubated for 1 hr by immunoblot analysis. To be noted: filed as modulator. In kind it is cell-based. The essentials: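 SH-SY5Y cells cultured 1 h in medium with 10% FBS and no added insulin, with or without Aβ42 (25 μM) and each monosaccharide. IRS1 phosphorylation at S612 quantified by expression analysis. Parallel runs supplemented with 5 nM insulin.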

For series [11] the target is unchanged. Kind of series: Modulation of human amyloid beta (1 to 42) supramolecular organization assessed as prevalence of Abeta42 fibrils with parallel beta-sheets at 1 mM incubated for 5 days by ATR-FITR analysis. To be noted: time 5.0 day.
Series [12] has the same target. Kind of series: Modulation of human amyloid beta (1 to 42) supramolecular assembly assessed as elongation of amyloid beta42 fibrils at <50 mM measured for 10 days by ThT dye based fluorescence spectrophotometry. The settings on record: filed as modulator, dose mM <50, time 10.0 day. The essentials:
(§4)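 Aβ42 aggregation kinetics followed for 10 days by thioflavin-T fluorescence, which reports parallel β-sheets. Each monosaccharide tested at several concentrations from 250 μM up to 50 mM.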

For series [13] the target is unchanged. Kind of series: Modulation of amyloid beta (1 to 42) supramolecular organization in human SH-SY5Y cells assessed as reduction in inflammation by measuring decrease in Abeta-42-induced ANXA1 expression at 1 mM incubated for 1 hr in presence of insulin by immunoblot analysis. The settings on record: filed as modulator. In kind it is cell-based. An outline of the steps:
(§5)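 SH-SY5Y cells in medium with 10% FBS plus 5 nM insulin, cultured 1 h with Aβ42 (25 μM) with or without monosaccharide (1 mM); protein expression read by immunoblot.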

The target is the same in series [14]. As to the kind of experiment: Modulation of amyloid beta (1 to 42) supramolecular organization in human SH-SY5Y cells assessed as reduction in insulin resistance by measuring reduction in Abeta-42-induced IRS1 phosphorylation at Ser612 residue at 1 mM incubated for 1 hr in presence of insulin by immunoblot analysis. In kind it is cell-based. To be noted: filed as modulator. The essentials:
as §5

The target is the same in series [15]. As to the kind of experiment: Modulation of human amyloid beta (1 to 42) supramolecular assembly assessed as elongation of amyloidbeta42 fibrils at 50 mM measured for 10 days by ThT dye based fluorescence spectrophotometry. To be noted: time 10.0 day. The essentials: as §4
For series [16] the target is unchanged. Kind of series: Modulation of human amyloid beta (1 to 42) supramolecular organization assessed as reduction in 6E10 epitope binding site structure at 1 mM measured for 1 to 5 days by Western blot analysis. The settings on record: filed as modulator, time 1-5 day. The essentials:
as §3

The subject of series [17] is SH-SY5Y. Kind of series: Cytotoxicity against human SH-SY5Y cells assessed as reduction in cell viability at 1 mM measured after 1 day by alamar blue assay. In kind it is cell-based. To be noted: 24 h, 1000 µM. The essentials:
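SH-SY5Y neuroblastoma cells exposed to each monosaccharide (1 mM) under cell culture conditions without Aβ42. Viability screened for cytotoxicity.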

Sequence of Amyloid-beta precursor protein (Homo sapiens) (P05067 whole entry): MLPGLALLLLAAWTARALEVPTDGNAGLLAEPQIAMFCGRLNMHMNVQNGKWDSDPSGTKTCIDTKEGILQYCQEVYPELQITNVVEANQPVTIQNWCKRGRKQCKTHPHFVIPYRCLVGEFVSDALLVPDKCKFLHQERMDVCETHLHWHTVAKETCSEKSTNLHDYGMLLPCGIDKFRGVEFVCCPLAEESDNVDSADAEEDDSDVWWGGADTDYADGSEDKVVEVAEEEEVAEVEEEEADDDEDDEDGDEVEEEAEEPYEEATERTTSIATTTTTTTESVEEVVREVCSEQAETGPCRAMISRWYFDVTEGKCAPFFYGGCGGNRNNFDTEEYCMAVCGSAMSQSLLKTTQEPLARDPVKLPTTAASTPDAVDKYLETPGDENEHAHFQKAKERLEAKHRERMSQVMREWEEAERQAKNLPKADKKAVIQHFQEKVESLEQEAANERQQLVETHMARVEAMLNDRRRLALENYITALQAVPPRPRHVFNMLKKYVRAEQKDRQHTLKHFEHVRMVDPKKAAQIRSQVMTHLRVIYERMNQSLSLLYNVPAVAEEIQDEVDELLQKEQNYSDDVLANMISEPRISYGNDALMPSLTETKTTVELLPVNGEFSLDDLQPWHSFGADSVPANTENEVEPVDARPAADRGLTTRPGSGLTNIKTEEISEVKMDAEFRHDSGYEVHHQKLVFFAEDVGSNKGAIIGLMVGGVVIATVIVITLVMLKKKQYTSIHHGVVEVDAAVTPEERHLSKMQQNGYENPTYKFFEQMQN

For `N[C@@H]1[C@@H](O)[C@H](O)[C@@H](COS(=O)(=O)O)O[C@H]1O`, the result (in series [1]; in [2]; with SH-SY5Y [5]; in series [6]; in series [7]; in series [8]) was Active. Moreover, the outcome in [9], in series [10], in series [11] (filed as modulator), in [12], in [13] and in series [14] was Active. Moreover, the result in [16] was Active. The values for the inhibition in series [3] and in series [4] were 41% and 60%, respectively. In series [15], the result was inactive. For the same molecule, the Activity entry with SH-SY5Y [17] is given as “Non-Toxic”.
As to `CC(=O)N[C@H]1C(O)O[C@H](CO)[C@@H](O)[C@@H]1O` (some centres not stated), the result (with SH-SY5Y [5]; in series [6]; in [8]; in series [10]; in series [12]) was Active. Also, the outcome in [11] and in [15] was inactive. In the series with SH-SY5Y [17], the Activity entry was “Non-Toxic”.
`N[C@@H]1[C@@H](O)[C@H](O)[C@@H](CO)O[C@H]1O`: the result (in the series with SH-SY5Y [5]; in series [6]; in series [8]; in series [12]) was Active. Also, the outcome in [11] and in [15] was inactive. Further, the Activity result with SH-SY5Y [17] is recorded as “Non-Toxic”.
Consider `N[C@@H]1[C@@H](O)[C@H](O)[C@@H](COP(=O)(O)O)O[C@H]1O`, for which the result (in [1]; in the series with SH-SY5Y [5]; in series [6]; in [7]; in [8]; in series [10]) was Active. Further, the outcome in series [11] (filed as modulator), in [12], in [13], in series [14] and in series [16] was Active. In addition, the inhibition entry in [3] and in series [4] was “Active” throughout. In series [15], the outcome was inactive. Besides, the Activity result in the series on SH-SY5Y [17] is on record as “Non-Toxic”.
